Assay results published in the RNAGym collection of RNA variant scans (doi:10.1126/science.aae0568).
Fewer inactive variants are shown than the library holds.

B1: tRNA (parent)
chain: GUUCCGUUGGCGUAAUGGUAACGCGUCUCCCUCCUAAGGAGAAGACUGCGGGUUCGAGUCCCGUACGGAACG

Variants of: B1
Experiment: yeast fitness relative to wild type (ratio to wild type); higher = fitter; tRNA-Arg(CCU), competitive growth, 37 C, YPD
How it was run: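 Amplicons of the tRNA-Arg(CCU) gene were sequenced, 100-nucleotide paired-end, from the start population and from each end population of a pooled yeast competition. The competition, in six parallel replicates, lasted 24 hours in YPD at 37°C. Fitness relative to wild type was calculated from changes in genotype frequencies. Genotypes had to have ≥ 100 starting reads, and estimates < 0.5 were set to 0.5.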

| Variant | yeast fitness |
| --- | --- |
| GUUCCGUAGGCGACAAGGUAACGCGUCUCCCUCCUAAGGAGAAGACUGCGGGUUCGAGUCCCGUACGGAACG [U8A U13A A14C U16A] | ≤ 0.5 |
| GUUCCGUAGGCGUAAUGGUAACGCGUCUCCCUCCUAAGGAGAACACUGCGGGUUCGAGUCCUGUACGGAACG [U8A G44C C62U] | ≤ 0.5 |
| GUUCCGUAGGCGUAAUGGUAACGCGUCUCCCUCCUAAGGAGAAGACUGCAGGUUCGAGUCCCGUACGGUACG [U8A G50A A69U] | 0.589 |
| GUUCCGUAGGCGUAAUGGUAACGCGUCUCCCUCCUAAGGAGAAGACUGCGGAUUCUAGUCCCGUACGGAACG [U8A G52A G56U] | ≤ 0.5 |
| GUUCCGUAGGCGUAAUGGCACCGCGUCUCCCUCCUAAGCAGAAGACUGCGGGUUCGAGUCUCGUACGGAACG [U8A U19C A21C G39C C61U] | ≤ 0.5 |
| GUUCCGUAGGCGAAAUGGUAACGCGUCUGCCUCCUAAGGAGAAGCCUGCGGGUUCGAGUCCCGUACGCGACG [U8A U13A C29G A45C G68C A69G] | ≤ 0.5 |
| GUUCCGUAGGCGUAAUGGUAACGCGUCUCCCUCCUAAGGAGAAGACUCCGGGUUCGAGUCCCGUACGGAGCG [U8A G48C A70G] | ≤ 0.5 |
| GUUCCGUAGGCGUAAUGGUAACGCGUCUCCCUCCUAAGGAGAACACUGCGGGUUCGUGUCCUGUACGGAACG [U8A G44C A57U C62U] | ≤ 0.5 |
| GUUCCGUAGGCGUAAUGGUAACGCGUCUCCCUCCUAAGGACAAGACUGCGGGUUCGAGUCCUGUUCGGAACG [U8A G41C C62U A65U] | ≤ 0.5 |
| GUUCCGUAGGCGUAAUGGUAACGCGUCUCCCUCCUAAGGAGAAAACUGCGGGUUCGAGUCCCGUACGGAACG [U8A G44A] | 0.644 |
| GUUCCGUAGGCGUAAUGGUAACGCGUCUCCCUCCUAAGGAGAACACUGCGGGUUCGAGUCCCGUACGGAACG [U8A G44C] | 0.788 |
| GUUCCGUAGGCGUAAUGGUAACGCGUCUCCCUCCUAAGGAGAACACUGCGGGUUCGAGUCCCGUAUGGAACG [U8A G44C C66U] | ≤ 0.5 |
| GUUCCGUAGGCGUAAUGGCACCGCGUCUCCCUCCUAAGCAGAAGACUGCGGGUUCGAGUCCCGUACGGAACG [U8A U19C A21C G39C] | ≤ 0.5 |
| GUUCCGUAGGCGUAAUGGUAACGCGUCUCCCUCCUAAGGAGAAGACUGCGGGUUCUAGUCCCGUACAGACCG [U8A G56U G67A A70C] | ≤ 0.5 |
| GUUCCGUAGGCGUAAUGGUAACGCGUCUCCCUCCUAAGGAGAAAACUGCGGGUUCGAGUUCCGUACCGAACG [U8A G44A C60U G67C] | 0.576 |
| GUUCCGUAGGCGUAAGGGUAACGCGUCUCCUUCAUAUGGACAAGACUGCGGGUUCGAGUCCCGUACGGAACG [U8A U16G C31U C34A A37U G41C] | 0.525 |
| GUUCCGUAGGCGUAAUGGUAACGCGUCUCCCUCCUAAGCAGAAGACUGCGGGUUCGAGUCCCGUGCGGAACG [U8A G39C A65G] | ≤ 0.5 |
| GUUCCGUAGGCGUAAUGGUAACGCGUCUCCCUCCUAAGGAGAAGACUGCGGGUUCGAAUCCCGUACUGAACG [U8A G58A G67U] | 0.618 |
| GUUCCGUAGGCGUAAUGGCAACGCGUCUCCCUCCUAAGGAGAAGACUCCGGGUUCGAGACCCGUAUGGAACG [U8A U19C G48C U59A C66U] | 0.671 |

| Variant | yeast fitness |
| --- | --- |
| GUUCCGUAGGCGAAUUGGUAACGCGUCUCCCUCCUAAGGAGAAGAGUGCGGGUUCGAGUCCCGUACGGUACG [U8A U13A A15U C46G A69U] | ≤ 0.5 |
| GUUCCGUAGGCGUAAAGGUAACGCGUGUCCAUCCUAAGGAGAAGACUGCGGGUUCGAGCCUCGUACGGAACG [U8A U16A C27G C31A U59C C61U] | ≤ 0.5 |
| GUUCCGUAGGCGUAAUGGGAAUGCGUCUCCCUCCUAAGGAGAAGACUGCGGGUUCGAGUCCCGUACGGAACG [U8A U19G C22U] | ≤ 0.5 |
| GUUCCGUAGGCGUAAUGGUAACGCGUCUCCCUCCUAAGGAGAAGACUGCGGGUUCAAGUCCCGUACGGAACG [U8A G56A] | 0.701 |
| GUUCCGUAGGCGUAAGGGUAACGCGUCUCCCUCCUAAGGAGAAGACUGCGGGUUCGAGUCCCGUACGGAACG [U8A U16G] | 0.628 |
| GUUCCGUAGGCGUAAAGGUAACACGUCUCCCUCUUAAGAAGAAGACUGCGGGUUCGACUCCCGUACGGAACG [U8A U16A G23A C34U G39A G58C] | 0.559 |
| GUUCCGUAGGCGUAAUGGUAACGCGUCUCCCUCCUAAGGAGAAGACUGCGGGUUCGACUCCCGUACGGAACG [U8A G58C] | 0.764 |
| GUUCCGUAGGCGUAAUGGUAACGCGUCUCCCUCCUAAGGAGAAGACUGCGGGUUCAAGUCCCGUACCGAACG [U8A G56A G67C] | ≤ 0.5 |
| GUUCCGUAGGCGUAAAGGUAACGCGUGUCCCUCCUAAGGAGAAGACUGCGGGUUCGAGCCUCGUACGGAACG [U8A U16A C27G U59C C61U] | ≤ 0.5 |
| GUUCCGUAGGCGCAAUGGUAACGCGUCUCCCUCCUAAGGAGAAGACUGCGGGUUCGAGUCCCGUACGGAACG [U8A U13C] | 0.747 |
| GUUCCGUAGGCGUAAUGGUAACGCGUCUCCCUCCUAAGGAGAAGACUGCGCGUUCGAGUCCCGUACGGAACG [U8A G51C] | 0.534 |
| GUUCCGUAGGCGUAAUGGCAACGCGUCUCCAUCCGAAGGAGAGGACCGCGGUUUCGAGUCCCGUACAGAACG [U8A U19C C31A U35G A43G U47C G52U G67A] | ≤ 0.5 |
| GUUCCGUAGGCGUAAUGGUAACGCGUCUCCCUCCUAAGGAGAAGACUGCGGGUUCGAGUCCCAUACGGAACG [U8A G63A] | 0.597 |
| GUUCCGUAGGCGUAAUGGCAACGCGUCUCCCUCCUAAGGAGAAGACUGCGGGUUCGAGUCCCGUACGGAACG [U8A U19C] | 0.805 |
| GUUCCGUAGGCGUAAUGGUAACGCGUCUCCCUCCUAAGGAGAAGACUGCGGGUUCGAGUCCCGUACUGAACG [U8A G67U] | 0.636 |
| GUUCCGUAGGCGUAAUGGUAACGCGUCUCCCUCCUAAGGAGAAGACUGCGGGUUCGAGUCCCGUACCGAACG [U8A G67C] | 0.736 |
| GUUCCGUAGGCGUAAUGGUAACGCGUCUCCCUCCUAAGCAGAGGACUGCGGGUUCGAGUCCCGUACGGAACG [U8A G39C A43G] | 0.605 |
| GUUCCGUAGGCGUAAUGGUAACGCGUCUCCCUCCUAAGCAGAAGACUGCGGGUUCGAGUCCCGUACGGAACG [U8A G39C] | 0.555 |
| GUUCCGUAGGCGACACGGUAACGCGUCUCCCUCCUAAGGAGAAGACUGCGGGUUCGAGUCCCGUACAGAACG [U8A U13A A14C U16C G67A] | ≤ 0.5 |
